# Bioassay records as filed in PubChem.
# A selection: hits, their analogues and other compounds. The true share with any hit is near 2.4%.
# SR-BI HDL uptake – mouse SR-BI HDL lipid transfer inhibition; inhibition, % at 12.5 µM; 320,000 tested, 0.96% active; Q61009; ldlA[mSR-BI] CHO cells, DiI-HDL uptake fluorescence, 3 h;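 active = mean replicate inhibition of at least 70% and a set share of replicates each scoring 70 or more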;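 note: 0% = median of neutral control wells and 100% = median of positive control wells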
# HTR2A ag – agonists of mouse serotonin 5-HT2A receptor (HTR2A); P35363; CHO-K1 mHTR2A beta-arrestin complementation, luminescence; percent of 30 µM serotonin response; activation, % at 7.6 µM; 360,000 tested, 0.66% active; AID 624169;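 active = activation above a run cutoff, the mean activation of all tested compounds plus 3 SD, cut at about 14% in these data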;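 note: 0% = plate median of compound wells and 100% = 30 µM serotonin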
# Target sequence (P35363 whole entry, looked up): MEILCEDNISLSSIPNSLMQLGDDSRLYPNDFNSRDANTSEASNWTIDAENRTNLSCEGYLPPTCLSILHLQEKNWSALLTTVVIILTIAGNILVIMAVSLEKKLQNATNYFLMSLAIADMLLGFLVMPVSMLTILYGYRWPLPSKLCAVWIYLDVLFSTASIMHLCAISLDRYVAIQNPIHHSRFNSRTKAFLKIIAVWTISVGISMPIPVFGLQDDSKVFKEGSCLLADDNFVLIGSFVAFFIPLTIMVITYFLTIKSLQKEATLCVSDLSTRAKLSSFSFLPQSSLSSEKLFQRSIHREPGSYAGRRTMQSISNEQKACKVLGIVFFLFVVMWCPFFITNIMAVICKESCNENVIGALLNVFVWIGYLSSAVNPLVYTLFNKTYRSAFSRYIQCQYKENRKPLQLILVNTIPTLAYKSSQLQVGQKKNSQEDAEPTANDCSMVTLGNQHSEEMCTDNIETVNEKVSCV
# MIN6 prolif – inducers of beta-cell replication in MIN6 cells; proliferation, % at 10 µM; AID 2380; 330,000 tested, 0.29% active; MIN6 cells proliferation, ATPlite luminescence, 48 h; cells starved in 0.2% serum; 100% = growth in 10% serum;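 active = compounds whose signal lies at least 3.5 SD above the mean of all wells on their plate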;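 note: 0% = DMSO-treated cells in low-serum medium and 100% = 10% serum control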
# Ins promoter up – MIN6 insulin promoter up-regulation. 190,000 tested, 0.3% active. z-score at 5 µM. MIN6 insulin promoter-GFP reporter, high-content imaging; stronger effect = higher value. AID 1625;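 active = z-score above 3 at 5 µM with at least 500 cells counted in the well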
# SR-BI DiI-HDL act – SR-BI HDL lipid transfer activation. CHO ldlA[mSR-BI] cells, DiI-HDL uptake fluorescence, 3 h; 100 = double the neutral-control signal. activation, % at 12.5 µM. 320,000 tested, 0.096% active;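 active = mean replicate activation of at least 60% and every replicate at or above 60%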;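 note: 0% = median plate neutral-control signal and 100% = twice that signal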
#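 Assay system: CHO ldlA[mSR-BI] cells, LDL receptor-null, SR-BI overexpressing; medium: Ham's F12 with 0.5% BSA, HEPES 25 mM, pH 7.4; also added: DiI-HDL 10 µg/mL; timing: 3 h uptake period with compound, 37 °C; signal: DiI fluorescence, bottom read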
# Calb FLC – C. albicans growth modulation with fluconazole; C. albicans CaCi-2 + fluconazole, Alamar Blue growth, 48 h; AID 1979; 300,000 tested, 0.57% active; growth inhibition, % (concentration not given with the values);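 active = growth inhibition above about 58% in most replicates, limit read from the data, passing the limit was not always enough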;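 note: all wells also contain fluconazole at 8 µg/ml as a sub-toxic cotreatment; 0% = median of DMSO wells and 100% = median of geldanamycin control wells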
# OPRM1 ag – activates human mu opioid receptor in HTR2A counterscreen; shares compounds with HTR2A ag; activation, % at 9.3 µM; 2,300 tested, 5.3% active; U2OS OPRM1 beta-arrestin PathHunter, luminescence; DMSO 0%, DAMGO 9.3 µM 100%;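 active = mean activation above the mean of DMSO-only wells plus 3 SD, cut at about 0.5% in these data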
# m5-HT2A ag conf – mouse HTR2A agonism confirmed; CHO-K1 PathHunter beta-arrestin recruitment, luminescence; DMSO 0%, 30 µM serotonin 100%; shares compounds with HTR2A ag; activation, % at 7.6 µM; 2,300 tested, 19% active;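 active = mean activation across triplicates above the hit threshold derived in the original primary screen, cut at about 15% in these data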
# The depositor's hits bear a star; ? = inconclusive; nt = no result shown; ! = not active in a repeat.
SMILES,SR-BI HDL uptake,HTR2A ag,MIN6 prolif,Ins promoter up,SR-BI DiI-HDL act,Calb FLC,OPRM1 ag,m5-HT2A ag conf
O=C(CN1CCc2ccccc21)NN1CC(=O)N(c2ccccc2)CC1=O,-14,19*,-3,-0.12,14,0,-1,-4
CC(=O)Nc1ccc2[nH]ccc2c1,6,2,-1,nt,-6,-9,nt,nt
CCN(C(=O)CSc1n[nH]c(N)n1)C1CCCCC1,-2,17*,2,nt,2,nt,-1,-5
Cc1ccc(NC(=O)CN2C(=O)c3ccccc3S2(=O)=O)c(C)c1,nt,18*,-1,nt,nt,2,0,-2
CC(=O)c1cccc(NC(=O)/C=C/c2ccc([N+](=O)[O-])s2)c1,70,-2,nt,?,-70,5,nt,nt
Oc1ccc(C[C@H]2CN([C@@H](Cc3ccccc3)CN3CCC[C@@H]3CN3C(=S)NC[C@@H]3Cc3ccccc3)C(=S)N2CC2CCCCC2)cc1,nt,1,nt,nt,nt,nt,nt,nt
COC(=O)/C(=C/N(C)C)C(=O)N1CCN(c2ccc(Cl)c(Cl)c2)CC1,18,18*,0,-0.73,-18,6,0,0
CCN1C=C(C(=O)c2ccccc2)C(=O)CC1,-10,2,nt,nt,10,nt,nt,nt
N#Cc1c(-c2ccccc2)[nH]c(=S)[nH]c1=O,-5,22*,-3,nt,5,-12,-1,-4
CCOc1ccc(NC(=O)CN(C)C(=O)c2ccc(OCc3ccccc3)c(OC)c2)cc1OCC,60,4,-2,nt,-60,30,nt,nt
C=CCNC(=O)O/N=C/c1csc([N+](=O)[O-])c1,-5,17*,0,0.61,5,8,0,-2
CC(C)(C)c1ccc(S(=O)(=O)NC(=O)C2(C)CCN2C(=O)C2(c3ccccc3)CC2)cc1 (stereo not given),nt,18*,nt,nt,nt,nt,-1,-2
COC(=O)c1cc(=O)n(Cc2ccc3c(c2)OCO3)c(=Nc2ccc(F)c(Cl)c2)s1,15,14*,-7,0.76,-15,-7,0,0
COc1ccc(-n2c(SCC(=O)N3CCCC(C)C3)nnc2-c2cccnc2)cc1 (stereo not given),-4,-2,1,-0.23,4,1,nt,nt
CCc1nc2c(OCc3ccccc3)cccn2c1N(C)C(=O)c1ccc2c(c1)OCO2,nt,14*,nt,nt,nt,nt,0,-6
COc1ccc(CNC(=O)c2cc(C3CC3)nc3c2cnn3C(C)C)cc1,31,-4,-6,nt,-31,nt,nt,nt
Cc1ccsc1C(=O)N1CCc2ccccc2C1,2,3,-1,nt,-2,-23,nt,nt
CCCS(=O)(=O)NC(=O)C1(C)CCN(C(=O)c2cc(F)cc(F)c2)C1 (stereo not given),nt,15*,nt,nt,nt,nt,-1,-6
CCCN1CCN(C(=O)c2ccc3[nH]c(C)c(C)c3c2)CC1,nt,-4,nt,nt,nt,nt,nt,nt
COc1ccc(C)cc1NCc1cccc(OC)c1OC,5,4,-1,nt,-5,24,nt,nt
CC(C)C[C@H](NC(=O)N1CCn2c1nc1ccccc12)C(=O)NCCc1ccccc1,3,3,-2,nt,-3,-8,nt,nt
CC1CCCN(S(=O)(=O)c2ccc(NC(=O)c3cccc(-n4cnnn4)c3)cc2)C1 (stereo not given),31,-4,-2,nt,-31,1,nt,nt
COC(=O)CC(NS(=O)(=O)c1cccs1)c1ccccc1Cl (stereo not given),16,19*,0,1.5,-16,22,0,-4
CCOc1nc(-c2ccc(Cl)cc2)nc2ccccc12,-33,27*,4,0.17,33,6,0,1
COc1ccc(CCn2c(C)cc(C(=O)CSc3nnc(N)s3)c2C)cc1,27,-3,-5,nt,-27,-64,nt,nt
SMILES,SR-BI HDL uptake,HTR2A ag,MIN6 prolif,Ins promoter up,SR-BI DiI-HDL act,Calb FLC,OPRM1 ag,m5-HT2A ag conf
COc1ccc(CCC(=O)NNC(=O)Cn2nc(C)cc2C)cc1,3,17*,-3,nt,-3,0,-1,-7
O=C(Nc1ccccc1)C(=O)Nc1cccnc1,5,22*,-2,-0.11,-5,-5,0,-2
O=C(Nc1ccc(Cl)cc1)Nc1nc(-c2ccccc2)cs1,25,12,-1,nt,-25,-1,nt,nt
Cc1nnc(NC(=O)c2nc(S(=O)(=O)Cc3ccccc3)ncc2Cl)s1,-12,15*,-4,nt,12,4,0,-2
O=C(NCCCn1ccnc1)/C(=C\c1ccco1)NC(=O)c1ccco1,-10,15*,1,-0.11,10,-5,-1,-3
NC(=O)c1nc(C(=O)N2CCN(c3ccccc3)CC2)c2ccccc2n1,-6,18*,-2,nt,6,nt,-1,-6
O=C(CN(C(=O)c1csnn1)c1ccc2c(c1)OCCO2)NCc1ccccc1,15,15*,1,nt,-15,-3,-1,-4
COc1ccc(Cc2noc(=O)[nH]2)cc1,nt,-4,nt,nt,nt,nt,nt,nt
Cc1cc2c3c(c1C)C1(C(=O)N3C(C)(C)CC2C)C(C#N)=C(N)Oc2cc(O)ccc21 (stereo not given),-20,25*,-4,nt,20,20,-1,3
O=C(Nc1nccs1)C(Br)C(Br)c1ccccc1 (stereo not given),27,6,-5,nt,-27,7,nt,nt
CCn1c(=O)ccc2cc([N+](=O)[O-])ccc21,-9,14*,0,-1.1,9,-2,-1,2
CC(=O)c1ccc(NC(=O)CN2CCOCC2)cc1,-11,-5,-2,nt,11,-3,nt,nt
O=C(NNC(=O)c1ccco1)c1cccc(Br)c1,-2,15*,-5,nt,2,-2,0,0
CC(C)CCNC(=O)CCn1c(=S)oc2ccccc21,-28,19*,0,0.31,28,8,-1,-3
Cc1cccc(-n2ncc3c2CCCC3NC(=O)C2(C(N)=O)CC2)c1C (stereo not given),-43,15*,-7,nt,nt,-6,0,0
C=CCN(CC=C)CCOc1ccccc1F,-14,2,3,-0.17,14,-4,nt,nt
COc1ccc(CC(=O)N[C@@H]2c3cc(OC)c(OC)cc3C[C@H]2O)cc1,-6,18*,nt,nt,6,nt,-1,-3
COC(=O)C1CCN(CCCOc2ccc(CN3CCN(c4ccc([N+](=O)[O-])cc4)CC3)cc2)CC1,14,25*,-4,0.14,-14,1,0,75*
